Measured values as given in ChEMBL document CHEMBL2086318, “Synthesis and in vitro antimycobacterial activity of 2-methoxybenzanilides and their thioxo analogues” (Eur J Med Chem, 2012).
Converted amounts (≈) assume the structure as drawn.

What was measured:
Type in all cases: functional
[1] = test system: Mycobacterium tuberculosis; experiment: Antimycobacterial activity against Mycobacterium tuberculosis My 331/88 after 14 days by micromethod; conditions: My 331/88, 336 h
Procedure, shortened: (§1)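 MIC by micromethod at 37 °C, read after 14 and 21 days. Inocula were M. tuberculosis My 331/88 at 10^-3 dilution and M. avium My 330/88 at 10^-5 dilution. Compounds added in DMSO across 1000, 500, 250, 125, 62.5, 32, 16, 8, 4, 2, 1 and 0.5; isoniazid standard in sterile water. MIC taken as the lowest concentration inhibiting growth.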

[2] = test system: Mycobacterium tuberculosis; experiment: Antimycobacterial activity against Mycobacterium tuberculosis My 331/88 after 21 days by micromethod; conditions: My 331/88, 504 h; procedure, shortened: as §1
Mycobacterium avium [3] = experiment: Antimycobacterial activity against Mycobacterium avium My 330/88 after 14 days by micromethod; conditions: My 330/88, 336 h
Mycobacterium avium [4] = experiment: Antimycobacterial activity against Mycobacterium avium My 330/88 after 21 days by micromethod; conditions: My 330/88, 504 h
Mycobacterium kansasii [5] = experiment: Antimycobacterial activity against Mycobacterium kansasii My 235/80 after 7 days by micromethod; conditions: My 235/80, 168 h
Mycobacterium kansasii [6] = experiment: Antimycobacterial activity against Mycobacterium kansasii My 235/80 after 14 days by micromethod; conditions: My 235/80, 336 h
Mycobacterium kansasii [7] = experiment: Antimycobacterial activity against Mycobacterium kansasii My 235/80 after 21 days by micromethod; conditions: My 235/80, 504 h
Mycobacterium kansasii [8] = experiment: Antimycobacterial activity against Mycobacterium kansasii My 6509/96 clinical isolate after 7 days by micromethod; conditions: My 6509/96, 168 h
Mycobacterium kansasii [9] = experiment: Antimycobacterial activity against Mycobacterium kansasii My 6509/96 clinical isolate after 14 days by micromethod; conditions: My 6509/96, 336 h
Mycobacterium kansasii [10] = experiment: Antimycobacterial activity against Mycobacterium kansasii My 6509/96 clinical isolate after 21 days by micromethod; conditions: My 6509/96, 504 h

Row | SMILES | MIC [1] [µM] | MIC [2] [µM] | MIC (Mycobacterium avium [3]) [µM] | MIC (Mycobacterium avium [4]) [µM] | MIC (Mycobacterium kansasii [5]) [µM] | MIC (Mycobacterium kansasii [6]) [µM] | MIC (Mycobacterium kansasii [7]) [µM] | MIC (Mycobacterium kansasii [8]) [µM] | MIC (Mycobacterium kansasii [9]) [µM] | MIC (Mycobacterium kansasii [10]) [µM]
1 | COc1cc(Cl)ccc1C(=O)Nc1cccc(Br)c1 | 250 (≈ 85.2 µg/mL) | 250 (≈ 85.2 µg/mL) | 125 (≈ 42.6 µg/mL) | 125 (≈ 42.6 µg/mL) | 125 (≈ 42.6 µg/mL) | 125 (≈ 42.6 µg/mL) | 125 (≈ 42.6 µg/mL) | 125 (≈ 42.6 µg/mL) | 125 (≈ 42.6 µg/mL) | 125 (≈ 42.6 µg/mL)
2 | COc1ccc(Cl)cc1C(=O)Nc1ccc(Cl)cc1 | 62.5 (≈ 18.5 µg/mL) | 62.5 (≈ 18.5 µg/mL) | 62.5 (≈ 18.5 µg/mL) | 62.5 (≈ 18.5 µg/mL) | 62.5 (≈ 18.5 µg/mL) | 250 (≈ 74 µg/mL) | 250 (≈ 74 µg/mL) | 62.5 (≈ 18.5 µg/mL) | 125 (≈ 37 µg/mL) | 125 (≈ 37 µg/mL)
3 | COc1cc(Cl)ccc1C(=O)Nc1ccc(Br)cc1 | 62.5 (≈ 21.3 µg/mL) | 125 (≈ 42.6 µg/mL) | 8 (≈ 2.72 µg/mL) | 32 (≈ 10.9 µg/mL) | 4 (≈ 1.36 µg/mL) | 8 (≈ 2.72 µg/mL) | 32 (≈ 10.9 µg/mL) | 4 (≈ 1.36 µg/mL) | 8 (≈ 2.72 µg/mL) | 32 (≈ 10.9 µg/mL)
4 | O=C(Nc1ccc(Cl)c(Cl)c1)c1ccc(Cl)cc1O | 4 (≈ 1.27 µg/mL) | 4 (≈ 1.27 µg/mL) | 16 (≈ 5.07 µg/mL) | 16 (≈ 5.07 µg/mL) | – | 8 (≈ 2.53 µg/mL) | 8 (≈ 2.53 µg/mL) | – | – | –
5 | COc1ccc(Cl)cc1C(=S)Nc1cccc(Br)c1 | 32 (≈ 11.4 µg/mL) | 32 (≈ 11.4 µg/mL) | 32 (≈ 11.4 µg/mL) | 32 (≈ 11.4 µg/mL) | 16 (≈ 5.71 µg/mL) | 32 (≈ 11.4 µg/mL) | 32 (≈ 11.4 µg/mL) | 32 (≈ 11.4 µg/mL) | 32 (≈ 11.4 µg/mL) | 32 (≈ 11.4 µg/mL)
6 | O=C(Nc1ccc(Cl)cc1)c1ccc(Cl)cc1O | 4 (≈ 1.13 µg/mL) | 4 (≈ 1.13 µg/mL) | 8 (≈ 2.26 µg/mL) | 8 (≈ 2.26 µg/mL) | – | 4 (≈ 1.13 µg/mL) | 8 (≈ 2.26 µg/mL) | – | – | –
7 | COc1ccc(Cl)cc1C(=S)Nc1ccc(C(F)(F)F)cc1 | 16 (≈ 5.53 µg/mL) | 16 (≈ 5.53 µg/mL) | 16 (≈ 5.53 µg/mL) | 16 (≈ 5.53 µg/mL) | 8 (≈ 2.77 µg/mL) | 16 (≈ 5.53 µg/mL) | 32 (≈ 11.1 µg/mL) | 8 (≈ 2.77 µg/mL) | 16 (≈ 5.53 µg/mL) | 16 (≈ 5.53 µg/mL)
8 | COc1ccc(Cl)cc1C(=O)Nc1ccc(Cl)c(Cl)c1 | 125 (≈ 41.3 µg/mL) | 125 (≈ 41.3 µg/mL) | 250 (≈ 82.6 µg/mL) | 250 (≈ 82.6 µg/mL) | 62.5 (≈ 20.7 µg/mL) | 250 (≈ 82.6 µg/mL) | 250 (≈ 82.6 µg/mL) | 62.5 (≈ 20.7 µg/mL) | 125 (≈ 41.3 µg/mL) | 125 (≈ 41.3 µg/mL)
9 | COc1ccc(Cl)cc1C(=S)Nc1ccc([N+](=O)[O-])cc1 | 32 (≈ 10.3 µg/mL) | 32 (≈ 10.3 µg/mL) | 250 (≈ 80.7 µg/mL) | 250 (≈ 80.7 µg/mL) | 125 (≈ 40.3 µg/mL) | 250 (≈ 80.7 µg/mL) | 250 (≈ 80.7 µg/mL) | 125 (≈ 40.3 µg/mL) | 250 (≈ 80.7 µg/mL) | 250 (≈ 80.7 µg/mL)
10 | COc1cc(Cl)ccc1C(=O)Nc1ccc([N+](=O)[O-])cc1 | 250 (≈ 76.7 µg/mL) | 250 (≈ 76.7 µg/mL) | 250 (≈ 76.7 µg/mL) | 250 (≈ 76.7 µg/mL) | 125 (≈ 38.3 µg/mL) | 250 (≈ 76.7 µg/mL) | 250 (≈ 76.7 µg/mL) | 125 (≈ 38.3 µg/mL) | 125 (≈ 38.3 µg/mL) | 125 (≈ 38.3 µg/mL)
11 | O=C(Nc1cccc([N+](=O)[O-])c1)c1cc(Cl)ccc1O | 8 (≈ 2.34 µg/mL) | 8 (≈ 2.34 µg/mL) | 16 (≈ 4.68 µg/mL) | 16 (≈ 4.68 µg/mL) | – | 8 (≈ 2.34 µg/mL) | 8 (≈ 2.34 µg/mL) | – | – | –
12 | COc1cc(Cl)ccc1C(=O)Nc1cccc(Cl)c1 | 125 (≈ 37 µg/mL) | 125 (≈ 37 µg/mL) | 8 (≈ 2.37 µg/mL) | 32 (≈ 9.48 µg/mL) | 8 (≈ 2.37 µg/mL) | 32 (≈ 9.48 µg/mL) | 32 (≈ 9.48 µg/mL) | 62.5 (≈ 18.5 µg/mL) | 62.5 (≈ 18.5 µg/mL) | 125 (≈ 37 µg/mL)
13 | COc1ccc(Cl)cc1C(=S)Nc1ccc(Br)cc1 | 16 (≈ 5.71 µg/mL) | 16 (≈ 5.71 µg/mL) | 16 (≈ 5.71 µg/mL) | 16 (≈ 5.71 µg/mL) | 62.5 (≈ 22.3 µg/mL) | 250 (≈ 89.2 µg/mL) | 250 (≈ 89.2 µg/mL) | 16 (≈ 5.71 µg/mL) | 32 (≈ 11.4 µg/mL) | 32 (≈ 11.4 µg/mL)
14 | O=C(Nc1ccc(Br)cc1)c1cc(Cl)ccc1O | 8 (≈ 2.61 µg/mL) | 16 (≈ 5.23 µg/mL) | 8 (≈ 2.61 µg/mL) | 8 (≈ 2.61 µg/mL) | – | 4 (≈ 1.31 µg/mL) | 4 (≈ 1.31 µg/mL) | – | – | –
15 | COc1cc(Cl)ccc1C(=S)Nc1ccc(C(F)(F)F)cc1 | 8 (≈ 2.77 µg/mL) | 16 (≈ 5.53 µg/mL) | 32 (≈ 11.1 µg/mL) | 32 (≈ 11.1 µg/mL) | 16 (≈ 5.53 µg/mL) | 32 (≈ 11.1 µg/mL) | 62.5 (≈ 21.6 µg/mL) | 8 (≈ 2.77 µg/mL) | 32 (≈ 11.1 µg/mL) | 32 (≈ 11.1 µg/mL)
16 | COc1cc(Cl)ccc1C(=S)Nc1cccc(Br)c1 | 32 (≈ 11.4 µg/mL) | 32 (≈ 11.4 µg/mL) | 125 (≈ 44.6 µg/mL) | 125 (≈ 44.6 µg/mL) | 125 (≈ 44.6 µg/mL) | 125 (≈ 44.6 µg/mL) | 125 (≈ 44.6 µg/mL) | 125 (≈ 44.6 µg/mL) | 125 (≈ 44.6 µg/mL) | 125 (≈ 44.6 µg/mL)
17 | COc1cc(Cl)ccc1C(=O)Nc1ccc(C(F)(F)F)cc1 | 125 (≈ 41.2 µg/mL) | 125 (≈ 41.2 µg/mL) | 62.5 (≈ 20.6 µg/mL) | 125 (≈ 41.2 µg/mL) | 125 (≈ 41.2 µg/mL) | 125 (≈ 41.2 µg/mL) | 125 (≈ 41.2 µg/mL) | 32 (≈ 10.6 µg/mL) | 125 (≈ 41.2 µg/mL) | 125 (≈ 41.2 µg/mL)
